Experimental data from ChEMBL document CHEMBL1146361, “Studies on acyclic pyrimidines as inhibitors of mycobacteria” (Bioorg Med Chem, 2007).
Calls of active or inactive are those of the source. No cut-off for these calls is given here.

Experiments:
Mycobacterium avium [1] = experiment: Antimycobacterial activity against Mycobacterium avium ATCC 25291 at 2 ug/mL after 24 to 48 hrs by MABA; type: functional
[2] = test system: Mycobacterium tuberculosis; experiment: microbe, parasite or virus in culture; conditions: H37Ra
Mycobacterium avium [3] = experiment: Antimycobacterial activity against Mycobacterium avium ATCC 25291 at 1 ug/mL after 24 to 48 hrs by MABA; type: functional
Procedure, shortened: (§1)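 Compounds in DMSO (100× highest final concentration), diluted in 7H9GC; tested at 100, 50, 10 and 1 µg/mL in triplicate, three experiments. Frozen inoculum diluted in 7H9GC. Read visually and spectrophotometrically. […], mean given. Visual MIC = lowest concentration preventing blue-to-pink change.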

Bacillus subtilis = experiment: Antibacterial activity against Bacillus subtilis up to 100 ug/ml after 16 to 20 hrs by broth microdilution method; type: functional, organism-based
[4] = test system: Mycobacterium tuberculosis; experiment: Antimycobacterial activity against Mycobacterium tuberculosis H37Ra at 10 ug/mL after 24 to 48 hrs by MABA; type: functional; procedure, shortened: as §1
Mycobacterium avium [5] = experiment: Antimycobacterial activity against Mycobacterium avium ATCC 25291 at 50 ug/mL after 24 to 48 hrs by MABA; type: functional; procedure, shortened: as §1
Enterococcus faecalis = experiment: Antibacterial activity against Enterococcus faecalis up to 100 ug/ml after 16 to 20 hrs by broth microdilution method; type: functional, organism-based
HepG2 = experiment: Toxicity against HepG2 cells; type: functional, cell-based; conditions: Homo sapiens
Staphylococcus aureus = experiment: Antibacterial activity against Staphylococcus aureus up to 100 ug/ml after 16 to 20 hrs by broth microdilution method; type: functional, organism-based
Pseudomonas aeruginosa = experiment: Antibacterial activity against Pseudomonas aeruginosa up to 100 ug/ml after 16 to 20 hrs by broth microdilution method; type: functional, organism-based
Mycobacterium avium [6] = experiment: Antimycobacterial activity against Mycobacterium avium ATCC 25291 at 100 ug/mL after 24 to 48 hrs by MABA; type: functional; procedure, shortened: as §1
[7] = test system: Staphylococcus epidermidis; experiment: Antibacterial activity against Staphylococcus epidermidis up to 100 ug/ml after 16 to 20 hrs by broth microdilution method; type: functional, organism-based
[8] = test system: Mycobacterium tuberculosis; experiment: Antimycobacterial activity against Mycobacterium tuberculosis H37Ra at 100 ug/mL after 24 to 48 hrs by MABA; type: functional; procedure, shortened: as §1
Proteus vulgaris = experiment: Antibacterial activity against Proteus vulgaris up to 100 ug/ml after 16 to 20 hrs by broth microdilution method; type: functional, organism-based
Streptococcus pneumoniae = experiment: Antibacterial activity against Streptococcus pneumoniae up to 100 ug/ml after 16 to 20 hrs by broth microdilution method; type: functional, organism-based
[9] = test system: Mycobacterium tuberculosis; experiment: Antimycobacterial activity against Mycobacterium tuberculosis H37Ra at 50 ug/mL after 24 to 48 hrs by MABA; type: functional; procedure, shortened: as §1
Salmonella typhimurium = experiment: Antibacterial activity against Salmonella Typhimurium up to 100 ug/ml after 16 to 20 hrs by broth microdilution method; type: functional, organism-based; conditions: Salmonella enterica subsp. enterica serovar Typhimurium
Escherichia coli = experiment: Antibacterial activity against Escherichia coli up to 100 ug/ml after 16 to 20 hrs by broth microdilution method; type: functional, organism-based
Mycobacterium avium [10] = experiment: Antimycobacterial activity against Mycobacterium avium ATCC 25291 at 10 ug/mL after 24 to 48 hrs by MABA; type: functional; procedure, shortened: as §1

| Compound | inhibition at 2 µg/mL (Mycobacterium avium [1]) [%] | inhibition at 1 µg/mL [2] [%] | inhibition at 1 µg/mL (Mycobacterium avium [3]) [%] | Activity (Bacillus subtilis) | inhibition at 10 µg/mL [4] [%] | inhibition at 50 µg/mL (Mycobacterium avium [5]) [%] | Activity (Enterococcus faecalis) | Activity (HepG2) | Activity (Staphylococcus aureus) | Activity (Pseudomonas aeruginosa) | inhibition at 100 µg/mL (Mycobacterium avium [6]) [%] | Activity [7] | inhibition at 100 µg/mL [8] [%] | Activity (Proteus vulgaris) | Activity (Streptococcus pneumoniae) | inhibition at 50 µg/mL [9] [%] | Activity (Salmonella typhimurium) | Activity (Escherichia coli) | inhibition at 10 µg/mL (Mycobacterium avium [10]) [%] |
| --- | --- | --- | --- | --- | --- | --- | --- | --- | --- | --- | --- | --- | --- | --- | --- | --- | --- | --- | --- |
| CC[C@H]1OC(=O)[C@H](C)[C@@H](O[C@H]2C[C@@](C)(OC)[C@@H](O)[C@H](C)O2)[C@H](C)[C@@H](O[C@@H]2O[C@H](C)C[C@H](N(C)C)[C@H]2O)[C@](C)(OC)C[C@@H](C)C(=O)[C@H](C)[C@@H](O)[C@]1(C)O [CLARITHROMYCIN] | 95 |  |  |  |  |  |  |  |  |  |  |  |  |  |  |  |  |  |  |
| CO[C@H]1/C=C/O[C@@]2(C)Oc3c(C)c(O)c4c(O)c(c(/C=N/N5CCN(C)CC5)c(O)c4c3C2=O)NC(=O)/C(C)=C\C=C\[C@H](C)[C@H](O)[C@@H](C)[C@@H](O)[C@@H](C)[C@H](OC(C)=O)[C@@H]1C [RIFAMPIN] | 90 | 100 | 100 |  |  |  |  |  |  |  |  |  |  |  |  |  |  |  |  |
| CCCCCCCCCCC#Cc1cn(COC(CO)CO)c(=O)[nH]c1=O |  |  |  | inactive | 50 | 25 | inactive | Not toxic | inactive | inactive | 100 | inactive | 100 | inactive | inactive | 100 | inactive | inactive |  |
| [N-]=[N+]=NC(CI)c1cn(COCCO)c(=O)[nH]c1=O (stereo unspecified) |  |  |  | inactive | 50 | 50 | inactive | Not toxic | inactive | inactive | 50 | inactive | 100 | inactive | inactive | 100 | inactive | inactive |  |
| [N-]=[N+]=NC(CCl)c1cn(COCCO)c(=O)[nH]c1=O (stereo unspecified) |  |  |  | inactive | 50 | 100 | inactive | Not toxic | inactive | inactive | 100 | inactive | 100 | inactive | inactive | 100 | inactive | inactive | 50 |
| C=C(N=[N+]=[N-])c1cn(COCCO)c(=O)[nH]c1=O |  |  |  | inactive | 25 | 50 | inactive | Not toxic | inactive | inactive | 50 | inactive | 100 | inactive | inactive | 100 | inactive | inactive | 50 |
